The source of these data is ChEMBL document CHEMBL1121872, “Mesoionic xanthine analogues: phosphodiesterase inhibitory and hypotensive activity” (J Med Chem, 1981).

Assay [1] concerns the target T1, Heart phosphodiesterase (Bos taurus, UniProt Q01061+P14100+E1BN64). The assay is described as follows: In vitro inhibition of bovine heart phosphodiesterase (PDE I). The class given is protein assay. The method, boiled down: (§1)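 Bovine heart phosphodiesterase (Klee method) with 1 μM [3H]cAMP as substrate. Poorly soluble compounds were dissolved in 95% EtOH, 2.5% final, then diluted with buffer. […] I50 is the concentration where V0/V = 2, read from a V0/V vs. concentration plot. Each value averages two consecutive runs, in duplicate or triplicate.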

A further assay is filed under the species Bos taurus. The assay is described as follows: Compound was evaluated for potency against c-AMP phosphodiesterase relative to theophylline. The gist of the method:
(§2)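 Bovine heart PDE (Klee method) with 1 μM [3H]cAMP. […] Compounds needing ethanol (2.5% final) are compared with a theophylline control run with ethanol; the others with one run without ethanol. Potency is expressed relative to that theophylline control.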

Assay [2] has as its system Rattus norvegicus. As to the kind of experiment: Decrease in arterial blood pressure in anesthetized rats at 2.5 mg/kg intravenous femoral injection. The arrangement: unit not given here. The class given is functional, Artery.
Assay [3] relates to Rattus norvegicus. As to the kind of experiment: Decrease in arterial blood pressure in anesthetized rats at 10 mg/kg intravenous femoral injection. The class given is functional, Artery. The arrangement: unit not given here.
Assay [4] has as its system Rattus norvegicus. The assay is described as follows: Decrease in arterial blood pressure in anesthetized rats at 5 mg/kg intravenous femoral injection. The class given is functional, Artery. The arrangement: unit not given here.
The test system of assay [5] is Rattus norvegicus. The assay is described as follows: Decrease in arterial blood pressure in anesthetized rats at 15 mg/kg after intravenous femoral injection. The class given is functional, Artery. Further details: unit not given here.
Assay [6] relates to Rattus norvegicus. The assay is described as follows: Decrease in arterial blood pressure in anesthetized rats at 30 mg/kg intravenous femoral injection. Type of assay: functional, Artery.
The subject of assay [7] is Rattus norvegicus. As to the kind of experiment: Decrease in arterial blood pressure in anesthetized rats at 60 mg/kg intravenous femoral injection. The class given is functional, Artery.
For assay [8], the system named is Rattus norvegicus. The assay is described as follows: Decrease in blood pressure at 5 mg/kg in rat. Type of assay: functional. The method, boiled down:
(§3)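 Male Sprague-Dawley rats (250–385 g), pentobarbital-anesthetized (50 mg/kg ip); right femoral artery cannulated for arterial pressure via transducer, left femoral vein for iv dosing. Each injection flushed with 0.3 mL saline, preceded by equal-volume saline control; 5-min intervals or until pressure returned to baseline. Fall in mean arterial pressure expressed relative to theophylline 2.5 mg/kg control in same animal; n determinations given.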

The target of assay [9] is T1, Heart phosphodiesterase. The assay is described as follows: Inhibition of bovine heart cAMP-phosphodiesterase with ethanol. Type of assay: protein assay. The gist of the method:
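Bovine heart PDE, Klee method with 1 μM [3H]cAMP as substrate. Compounds were predissolved in 95% EtOH, giving 2.5% ethanol final, then diluted in buffer. A theophylline control was run with ethanol present. […] I50 was taken where V0/V = 2 from a V0/V vs concentration plot. Each value averages two consecutive runs, done in duplicate or triplicate.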

Assay [10] deals with Rattus norvegicus. The assay is described as follows: Decrease in blood pressure at 15 mg/kg in rat. Type of assay: functional. The method, boiled down: as §3
Assay [11] concerns Rattus norvegicus. As to the kind of experiment: Decrease in blood pressure at 2.5 mg/kg in rat. Type of assay: functional. The gist of the method:
as §3

The target in assay [12] is T1, Heart phosphodiesterase. The assay is described as follows: Inhibition of bovine heart cAMP-phosphodiesterase (Insoluble). The class given is protein assay. The method, boiled down:
as §1

Assay [13] concerns the target Heart phosphodiesterase (Bos taurus) (UniProt Q01061+P14100+E1BN64). As to the kind of experiment: Inhibition of bovine heart cAMP-phosphodiesterase relative to theophylline (Insoluble). Type of assay: protein assay. The gist of the method: as §2

On Heart phosphodiesterase [1], `CCC1C(=O)N(CC)c2scc(C)[n+]2C1=O` (configuration not stated) registered an I50 of 412 µM. This compound displayed a Relative potency in the assay listed under Bos taurus of 0.7.

In the case of `CCC1C(=O)N2C=CSC2=[N+](CC2CC2)C1=O` (configuration not stated), on Heart phosphodiesterase [1], the I50 was 396 µM. In the assay filed under Bos taurus, the Relative potency turned out to be 0.7.

`CC(C)Cn1c(=O)n(C)c(=O)c2nc[nH]c21` [ISOBUTYLMETHYLXANTHINE]: the I50 on Heart phosphodiesterase [1] worked out at 9.9 µM. The Relative potency in the assay listed under Bos taurus is 28.9.

Consider `CCC1C(=O)N(CC)c2sc(C)n[n+]2C1=O` (configuration not stated), for which the “Mean arterial blood pressure” value amounted to 0 with Rattus norvegicus [2]; 0.6 in the assay on Rattus norvegicus [3]; 0.3 in the assay with Rattus norvegicus [4]; 0.3 in the assay on Rattus norvegicus [5]; 1.2 in the assay with Rattus norvegicus [6]; 1.9 in the assay with Rattus norvegicus [7]. On Heart phosphodiesterase [1], this compound yielded an I50 of 1689 µM. The compound further displayed a Relative potency in the assay listed under Bos taurus of 0.2.

`Cn1c(=O)c2nc[nH]c2n(C)c1=O.O` [THEOPHYLLINE]: the “Mean arterial blood pressure” value is 1 in the assay on Rattus norvegicus [2], 2.34 in the assay on Rattus norvegicus [4] and 2.36 in the assay on Rattus norvegicus [5]. The values for the Blood pressure with Rattus norvegicus [8], in the assay with Rattus norvegicus [10] and with Rattus norvegicus [11] were 31.6 mmHg, 31.9 mmHg and 13.5 mmHg, respectively. The I50 on Heart phosphodiesterase [9] is 412 µM.

Regarding `CCN1C(=O)C(Cc2ccc(OC)cc2)C(=O)[n+]2ncsc21` (configuration not stated), the I50 result on Heart phosphodiesterase [12] is “Insoluble”. Besides, the Relative potency entry in [13] is “Insoluble”.

With `CCC1C(=O)N(CC2CC2)c2scc(-c3ccccc3)[n+]2C1=O` (configuration not stated), at Heart phosphodiesterase [1], the I50 amounted to 287 µM. This compound also returned a Relative potency in the assay listed under Bos taurus of 1.5.

Consider `CC[N+]1=C2SC=NN2C(=O)C(Cc2ccccc2)C1=O` (configuration not stated), for which the I50 at Heart phosphodiesterase [1] turned out to be 52 µM. This compound also had a Relative potency in the assay filed under Bos taurus of 7.9.

For the compound `O=C1CC(=O)[n+]2ccsc2N1Cc1cccc(Cl)c1`, the I50 at Heart phosphodiesterase [1] is 308 µM. The compound also registered a Relative potency in the assay listed under Bos taurus of 1.3.

On Heart phosphodiesterase [1], `CC[N+]1=C2SC=NN2C(=O)CC1=O` gave an I50 of 774 µM. In the assay filed under Bos taurus, the Relative potency was 0.5.

For the compound `CCCCCC1C(=O)N(CC)c2scn[n+]2C1=O` (configuration not stated), at Heart phosphodiesterase [1], the I50 came to 156 µM. The same compound came in with a Relative potency in the assay filed under Bos taurus of 2.6.

As to `CCC1C(=O)N2N=CSC2=[N+](CC)C1=O` (configuration not stated), the “Mean arterial blood pressure” value in the assay on Rattus norvegicus [2] is 0.4; in the assay on Rattus norvegicus [3], 1.6; with Rattus norvegicus [4], 0.6; in the assay on Rattus norvegicus [5], 0.7. Moreover, the I50 at Heart phosphodiesterase [1] was determined as 550 µM. In the assay filed under Bos taurus, this compound had a Relative potency of 0.7.

For the compound `CCN1C(=O)C(C)C(=O)[n+]2nc(C)sc21` (configuration not stated), the “Mean arterial blood pressure” value in the assay on Rattus norvegicus [2] turned out to be 0.2; in the assay on Rattus norvegicus [3], 0.4; in the assay with Rattus norvegicus [4] it was 0.3; in the assay with Rattus norvegicus [5], 0.5. The compound also registered an I50 on Heart phosphodiesterase [1] of 2453 µM. The compound also returned a Relative potency in the assay listed under Bos taurus of 0.1.

Compound `CCCC1C(=O)N(CC)c2scn[n+]2C1=O` (configuration not stated) displayed an I50 on Heart phosphodiesterase [1] of 252 µM. In the assay listed under Bos taurus, this compound showed a Relative potency of 1.6.

As to `CCc1n[n+]2c(s1)N(CC)C(=O)C(C)C2=O` (configuration not stated), the I50 at Heart phosphodiesterase [1] was 2411 µM. The compound further had a Relative potency in the assay filed under Bos taurus of 0.1.

On Heart phosphodiesterase [1], `CC1C(=O)N(Cc2cccc(Cl)c2)c2scc(-c3ccccc3)[n+]2C1=O` (configuration not stated) returned an I50 of 152 µM. Further, the Relative potency in the assay listed under Bos taurus is 2.7.

`CCC(C)C1C(=O)N(CC)c2scn[n+]2C1=O` (configuration not stated) showed an I50 at Heart phosphodiesterase [1] of 233 µM. The Relative potency in the assay listed under Bos taurus came to 1.8.

In the case of `CCCCN1C(=O)CC(=O)[n+]2ccsc21`, the “Mean arterial blood pressure” value in the assay on Rattus norvegicus [2] is listed as 0.9; in the assay with Rattus norvegicus [3], 1.2; in the assay with Rattus norvegicus [4] it was 0.6; in the assay on Rattus norvegicus [5], 1.2; in the assay on Rattus norvegicus [6], 2.9.

As for `CCc1n[n+]2c(s1)N(CC)C(=O)C(CC)C2=O` (configuration not stated), at Heart phosphodiesterase [1], the I50 was determined as 1980 µM. For the same compound, the Relative potency in the assay filed under Bos taurus is 0.1.

For `Cn1c(=O)c2[nH]cnc2n(C)c1=O`, the Relative potency in the assay filed under Bos taurus was 1.

Regarding `CC[N+]1=C2SC=NN2C(=O)C(C)C1=O` (configuration not stated), the “Mean arterial blood pressure” value in the assay with Rattus norvegicus [2] is 0.9; with Rattus norvegicus [3], 1.6; in the assay on Rattus norvegicus [4], 2.2; with Rattus norvegicus [5], 1.2; in the assay with Rattus norvegicus [6], 7.5. Moreover, the I50 at Heart phosphodiesterase [1] is 1160 µM. In the assay filed under Bos taurus, this compound yielded a Relative potency of 0.4.

On to `CCN1C(=O)C(C(C)C)C(=O)[n+]2ncsc21` (configuration not stated), for which the I50 on Heart phosphodiesterase [1] came out at 254 µM. Further, the Relative potency in the assay listed under Bos taurus was 1.6.

As to `CCN1C(=O)C(Cc2ccc(Cl)cc2)C(=O)[n+]2ncsc21` (configuration not stated), at Heart phosphodiesterase [1], the I50 stood at 9.6 µM. In addition, the Relative potency in the assay filed under Bos taurus amounted to 42.9.

Turning to `CCC1C(=O)N(CC)c2scc[n+]2C1=O` (configuration not stated), the “Mean arterial blood pressure” value in the assay on Rattus norvegicus [2] is recorded as 0.3; in the assay on Rattus norvegicus [3], 0.8; in the assay with Rattus norvegicus [4], 0.6; in the assay on Rattus norvegicus [5], 1.2. At Heart phosphodiesterase [1], the I50 was 858 µM. The same compound registered a Relative potency in the assay listed under Bos taurus of 0.3.

On Heart phosphodiesterase [1], `CCN1C(=O)C(c2ccccc2)C(=O)[n+]2ncsc21` (configuration not stated) had an I50 of 24 µM. The compound also displayed a Relative potency in the assay listed under Bos taurus of 17.2.

In turn, `CCN1C(=O)C(CC(C)C)C(=O)[n+]2ncsc21` (configuration not stated) registered an I50 at Heart phosphodiesterase [1] of 154 µM. In the assay filed under Bos taurus, this compound came in with a Relative potency of 2.7.
